In general, ED50 refers to the dose that gives a 50% effect, or the effect in half of the subjects. Low values mean an effect at a small dose, high ones a need for a large dose. As a reminder, the IC50 is the concentration that inhibits the measured activity by half. A higher IC50 goes with lower potency. For orientation: logP means a log measure of how a compound divides between an organic and an aqueous phase. Higher therefore signals a more lipophilic compound.

The subject of series [1] is Mus musculus. As to the kind of experiment: Convulsant effects in mice treated with PTZ (40 mg/kg) dose. The series is classed as functional.
Series [2] concerns Mus musculus. The experiment in a line: Antagonism of Diazepam (2.5 mg/kg) anticonvulsant effects in mice treated with PTZ (80 mg/kg). The series is classed as functional. The method, boiled down:
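Male NIH mice in groups of 10 received graded ip doses in Emulphor/saline 1:9, or vehicle. Diazepam 2.5 mg/kg ip followed 15 min later, then PTZ 80 mg/kg 15 min after that. ED50 is the dose antagonizing diazepam's protection against tonic/clonic convulsions in 50% of mice. Highest dose tested was 30 or 40 mg/kg.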

For series [3], the target named is GABA-A receptor; anion channel. As to the kind of experiment: In vitro potency measured against [3H]diazepam at the benzodiazepine receptor in rat. The method, boiled down: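 Male Sprague-Dawley rats (175-250 g); cerebral cortex homogenized in 50 mM Tris-HCl pH 7.4 and washed by repeated centrifugation at 2000g. Membranes incubated with 2 nM [3H]diazepam for 60-90 min at 0-4 °C, then filtered. Nonspecific binding defined with 10 µM flunitrazepam. Six or more concentrations; IC50 from Hill plots; mean of at least three determinations.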

Series [4] in a line: Partition coefficient (logP). The series is classed as physicochemical. To be noted: octanol/water. In outline:
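Crude octanol/water log P calculated from tabulated fragmentation constants; for one hydroxy analogue also determined experimentally.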

Series [5] has as its target GABA-A receptor; anion channel. The experiment in a line: In vitro inhibition of [3H]flunitrazepam binding to rat GABA-A Benzodiazepine receptor. The series is classed as protein-complex assay.

For `COc1ccc2c(c1)[nH]c1c3c4ccccc4nc-3c[nH]c12.Cl`, the results for the ED50 in series [1] and in series [2] were 7 mg/kg and 3.9 mg/kg, respectively. The IC50 in series [3] amounted to 8 nM. In series [4], this compound returned a logP of 4.04.
`Brc1ccc2[nH]c3c4c5ccccc5nc-4c[nH]c3c2c1` gave an IC50 in series [3] of 750 nM.
The same measure, in the same setting: then `c1ccc(COc2ccc3c(c2)[nH]c2c3ncc3[nH]c4ccccc4c32)cc1`, with > 4000 nM.
Regarding `c1ccc2c(c1)[nH]c1c2ncc2[nH]c3ccccc3c21`, the logP in series [4] is 3.87.
As for `Fc1ccc2[nH]c3c4c5ccccc5nc-4c[nH]c3c2c1`, the ED50 in series [1] is > 30 mg/kg. The compound further showed an IC50 in series [3] of 6 nM. In series [4], this compound returned a logP of 4.01.
On to `COc1cccc2[nH]c3c4c5ccccc5nc-4c[nH]c3c12`, for which the IC50 in series [3] stood at 250 nM.
With `O=[N+]([O-])c1ccc2[nH]c3c[nH]c4c5ccccc5nc-4c3c2c1`, in series [3], the IC50 worked out at 4 nM.
The same measure, in the same setting: as for `Nc1ccc2[nH]c3c[nH]c4c5cc(Cl)ccc5nc-4c3c2c1`, the figure is > 350 nM.
On to `Clc1ccc2c(c1)[nH]c1c2ncc2[nH]c3ccccc3c21`, for which, in series [1], the ED50 was > 30 mg/kg. The compound further yielded a logP in series [4] of 4.58.
`Oc1ccc2[nH]c3c4c5ccccc5nc-4c[nH]c3c2c1`: the ED50 in series [1] and in series [2] was > 40 mg/kg each time. In series [3], this compound showed an IC50 of 114 nM.
In turn, `c1ccc(COc2ccc3[nH]c4c5c6ccccc6nc-5c[nH]c4c3c2)cc1` showed an IC50 in series [3] of 1600 nM.
`CC(C)(C)C(=O)Oc1ccc2c(c1)[nH]c1c3c4ccccc4nc-3c[nH]c12`: in series [1], the 50% effect level (ED50) was put at a dose of 17.5 mg/kg. In series [5], this compound gave an IC50 of 200 nM.
Turning to `Nc1ccc2[nH]c3c[nH]c4c5ccccc5nc-4c3c2c1`, in series [3], the midpoint of inhibition, the IC50, lay at 44 nM.
As to `Cc1cccc2[nH]c3c4c5ccccc5nc-4c[nH]c3c12`, in series [3], the IC50 is > 5000 nM.
`Oc1ccc2c(c1)[nH]c1c3c4ccccc4nc-3c[nH]c12`: the ED50 in series [1] and in series [2] was > 40 mg/kg each time. In series [3], this compound returned an IC50 of 6 nM. In series [4], this compound yielded a logP of 0.95.
The compound `Oc1cccc2[nH]c3c4c5ccccc5nc-4c[nH]c3c12` came in with an IC50 in series [3] of 578 nM.
Still for that read-out and setting: as for `Clc1ccc2[nH]c3c[nH]c4c5cccc(Cl)c5nc-4c3c2c1`, the figure is 310 nM.
For `Cc1ccc2c(c1)[nH]c1c3c4ccccc4nc-3c[nH]c12`, the ED50 in series [1] and in series [2] was > 40 mg/kg throughout. Moreover, inhibition in series [3] was half-maximal at 8 nM (IC50). Moreover, in series [4], the logP amounted to 4.53.
`O=S(=O)(O)c1ccc2[nH]c3c(ncc4[nH]c5ccc(S(=O)(=O)O)cc5c43)c2c1`: the IC50 in series [3] amounted to 5000 nM.
On the same count and under the same terms, then `Cc1ccc2[nH]c3c4c5ccccc5nc-4c[nH]c3c2c1`, with 224 nM; and `CCc1nc2c3ccccc3[nH]c2c2c1[nH]c1ccccc12`, with 250 nM.
For `Brc1ccc2[nH]c3cnc4c5ccccc5[nH]c4c3c2c1`, in series [3], half-maximal inhibition (IC50) was put at 6 nM.
Turning to `Brc1ccc2c(c1)[nH]c1c3c4ccccc4nc-3c[nH]c12`, the 50% effective dose (ED50) in series [1] and in series [2] was > 40 mg/kg throughout. For the same compound, the IC50 in series [3] is 19 nM. Besides, the logP in series [4] is 4.73.
The compound `Cn1c2ccccc2c2[nH]cc3nc4ccccc4c-3c21` had an IC50 in series [3] of 157 nM.
Same read-out and setting: then `Nc1ccc2[nH]c3c[nH]c4c5ccc(Cl)cc5nc-4c3c2c1`, with 98 nM; and `O=[N+]([O-])c1ccc2[nH]c3c[nH]c4c5cc(Cl)ccc5nc-4c3c2c1`, with 1190 nM.
Take `Fc1ccc2c(c1)[nH]c1c3c4ccccc4nc-3c[nH]c12`: the ED50 in series [1] and in series [2] was > 30 mg/kg each time. Also, the logP in series [4] was 4.01.
The compound `Cn1c2ccccc2c2c3nc4ccccc4c-3[nH]cc21` displayed an IC50 in series [3] of 1140 nM.
Same read-out and setting: then `Brc1cccc2c1[nH]c1c3c4ccccc4nc-3c[nH]c12`, with 28 nM; and `Brc1ccc2[nH]c3c(ncc4[nH]c5ccc(Br)cc5c43)c2c1`, with > 320 nM.
Still for that read-out and setting: then `c1ccc(COc2cccc3[nH]c4c5c6ccccc6nc-5c[nH]c4c23)cc1`, with > 4000 nM; and `Cc1cccc2c1[nH]c1c3c4ccccc4nc-3c[nH]c12`, with 83 nM.
Still for that read-out and setting: as for `O=[N+]([O-])c1ccc2[nH]c3c[nH]c4c5ccc(Cl)cc5nc-4c3c2c1`, the figure is 126 nM.
